# Laboratory results: ChEMBL document CHEMBL1240424, “Design and synthesis of potent inhibitors of beta-ketoacyl-acyl carrier protein synthase III (FabH) as potential antibacterial agents” (Eur J Med Chem, 2010)
# How the values were obtained:
# [1] = system: Escherichia coli; experiment: Antibacterial activity against Escherichia coli after 24 hrs by MTT assay; type: functional
# Procedure, shortened: (§1)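 Broth microdilution in Mueller–Hinton medium. Compounds from a 100 μg/mL DMSO stock were serially diluted, and inoculum was about 10⁵ cfu/mL. Plates were incubated 24 h at 37 °C and MIC was read visually. MTT (2 mg/mL in PBS pH 7.4) was then added for 4–5 h at room temperature, dye extracted with acidified isopropanol for 12 h, and OD read at 550 nm.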
# [2] = system: Pseudomonas fluorescens; experiment: Antibacterial activity against Pseudomonas fluorescens after 24 hrs by MTT assay; type: functional; procedure, shortened: as §1
# [3] = system: Bacillus subtilis; experiment: Antibacterial activity against Bacillus subtilis after 24 hrs by MTT assay; type: functional; procedure, shortened: as §1
# [4] = system: Staphylococcus aureus; experiment: Antibacterial activity against Staphylococcus aureus after 24 hrs by MTT assay; type: functional; procedure, shortened: as §1
# [5] = Inhibition of Escherichia coli N-terminal His-tagged FabH expressed in Escherichia coli BL21(DE3) after 25 mins
# Procedure, shortened: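 His-tagged E. coli FabH was Ni-NTA purified. Reaction: 1 nM FabH, 2.5 μM holo-ACP, 20 mM sodium phosphate pH 7.0, 0.5 mM DTT, 0.25 mM MgCl₂. Started with 25 μM acetyl-CoA plus [³H]acetyl-CoA and run 25 min. Stopped with cold 50% TCA, pellet washed and dissolved in NaOH, ³H counted by scintillation. Inhibitors added from DMSO, final ≤2% DMSO, to give IC50.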
Structure (SMILES),Activity [1] [µg/mL],Activity [2] [µg/mL],Activity [3] [µg/mL],Activity [4] [µg/mL],IC50 [5] [µM]
CC(C)c1ccc(/N=C/c2cc(F)ccc2O)cc1,>100,100,>100,>100,
CN(C)CCC/N=C/c1cc(F)ccc1O,>100,>100,>100,>100,
Oc1ccc(F)cc1/C=N/c1ccccc1F,6.25,6.25,12.5,6.25,8.6
Cc1ccc(/N=C/c2cc(F)ccc2O)cc1,50,50,>100,100,
Oc1ccc(F)cc1/C=N/c1ccc(F)cc1,12.5,12.5,25,12.5,28.6
NC[C@H]1O[C@H](O[C@H]2[C@H](O)[C@@H](O[C@H]3O[C@H](CO)[C@@H](O)[C@H](N)[C@H]3O)[C@H](N)C[C@@H]2N)[C@H](O)[C@@H](O)[C@@H]1O [KANAMYCIN],3.13,3.13,1.56,1.56,
Oc1ccc(F)cc1/C=N/CCCN1CCOCC1,>100,>100,>100,>100,
Oc1ccc(F)cc1/C=N/c1ccccn1,50,100,>100,100,
CCN(CC)CCC/N=C/c1cc(F)ccc1O,>100,>100,>100,>100,
Oc1ccc(F)cc1/C=N/C1CCCCC1,6.25,12.5,25,12.5,7.4
Oc1ccc(F)cc1/C=N/c1ccc(Cl)cc1,12.5,25,50,25,42.5
Oc1ccc(F)cc1/C=N/c1ccccc1Cl,6.25,12.5,12.5,12.5,11.7
Oc1ccc(F)cc1/C=N/CCN1CCNCC1,12.5,25,50,25,48.5
Oc1ccc(F)cc1/C=N/C1CCN(Cc2ccccc2)CC1,>100,>100,>100,>100,
Oc1ccc(F)cc1/C=N/C1CCCC1,12.5,12.5,25,25,18.4
Oc1ccc(/N=C/c2cc(F)ccc2O)cc1,>100,>100,>100,>100,
Oc1ccc(F)cc1/C=N/c1ccc(Br)cc1,25,25,50,50,
Oc1ccc(F)cc1/C=N/CCN1CCOCC1,25,25,50,50,
Oc1ccc(F)cc1/C=N/CC1CCCCC1,6.25,6.25,12.5,25,6.8
O=[N+]([O-])c1ccc(/N=C/c2cc(F)ccc2O)cc1,>100,>100,>100,>100,
Oc1ccc(CC/N=C/c2cc(F)ccc2O)cc1,1.56,3.13,6.25,1.56,2.7
